Laboratory results: ChEMBL document CHEMBL1124759, “Fluoronaphthyridines and quinolones as antibacterial agents. 2. Synthesis and structure-activity relationships of new 1-tert-butyl 7-substituted derivatives” (J Med Chem, 1990)
Converted amounts (≈) assume the structure as drawn.

Tests used:
Enterobacter cloacae [1] = test: (§1) In vitro minimum inhibitory concentration (MIC) against Enterobacter cloacae A 9656 at 37 degrees C for 18 h.; type: functional
Outline: (§2)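 Two-fold serial broth dilution in nutrient broth. Inoculum adjusted to 10^6 cfu/mL. Compounds tested from 0.0005 to 250 µg/mL.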

Escherichia coli [2] = test: In vitro minimum inhibitory concentration (MIC) against Escherichia coli A 15119 at 37 degrees Celsius for 18 h.; type: functional; outline: as §2
Klebsiella pneumoniae [3] = test: In vitro minimum inhibitory concentration (MIC) against Klebsiella pneumoniae A 9664 at 37 degrees C for 18 h.; type: functional; outline: as §2
Serratia marcescens = test: In vitro minimum inhibitory concentration (MIC) against Serratia marcescens A 20019 at 37 degrees C for 18 hr; type: functional; outline: as §2
Enterococcus faecalis = test: In vitro minimum inhibitory concentration (MIC) against Enterococcus faecalis A 9808 at 37 degrees C for 18 h.; type: functional; outline: as §2
Pseudomonas aeruginosa [4] = test: In vitro minimum inhibitory concentration (MIC) against Pseudomonas aeruginosa A 9843 at 37 degrees C for 18 h; type: functional; outline: as §2
Morganella morganii = test: In vitro minimum inhibitory concentration (MIC) against Morganella morganii A 15153 at 37 degrees C for 18 h.; type: functional; outline: as §2
Staphylococcus aureus [5] = test: In vitro minimum inhibitory concentration (MIC) against Staphylococcus aureus Smith A 9537 at 37 degrees C for 18 hr; type: functional; outline: as §2
Enterococcus faecium = test: In vitro minimum inhibitory concentration (MIC) against Enterococcus faecium A 24885 at 37 degrees C for 18 h.; type: functional; outline: as §2
Enterobacter cloacae [6] = test: In vitro minimum inhibitory concentration (MIC) against Enterobacter cloacae A 9656 at 37 degree C for 18 h.; type: functional; outline: as §2
Escherichia coli [7] = test: In vitro minimum inhibitory concentration (MIC) against Escherichia coli A 15119 at 37 degrees C for 18 h.; type: functional; outline: as §2
Escherichia coli [8] = test: Efficacy on systematic infections against Escherichia coli A 15119 after oral administration in mice; type: functional; details: read-out: PD50
Outline: (§3)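 Mice given compound orally after lethal systemic infection. Read-out is the oral dose protecting 50% of mice from death (PD50), reported in mg/kg.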

Pseudomonas aeruginosa [9] = test: Efficacy on systematic infections against Pseudomonas aeruginosa A 9843 after oral administration in mice; type: functional; details: read-out: PD50; outline: as §3
Enterobacter cloacae [10] = test: as §1; type: functional; remark: listed apart in the source
Canis familiaris [11] = species on record: Canis familiaris; details: dog, in vivo, po, 25 mg/kg
Staphylococcus aureus [12] = test: Efficacy on systematic infections against Staphylococcus aureus A 9537 after oral administration in mice; type: functional; details: read-out: PD50; outline: as §3
[13] = (§4) Tested for aqueous solubility; details: aqueous medium
Klebsiella pneumoniae [14] = test: Efficacy on systematic infections against Klebsiella pneumoniae A 9664 after oral administration in mice; type: functional; details: read-out: PD50; outline: as §3
Pseudomonas aeruginosa [15] = test: In vitro minimum inhibitory concentration (MIC) against Pseudomonas aeruginosa A 9843 at 37 degree C for 18 h; type: functional; outline: as §2
Klebsiella pneumoniae [16] = test: In vitro minimum inhibitory concentration (MIC) against Klebsiella pneumoniae A 9664 at 37 degrees Celsius for 18 h.; type: functional; outline: as §2
Enterobacter cloacae [17] = test: In vitro minimum inhibitory concentration (MIC) against Enterobacter cloacae A 9656 at 37 degrees Celsius for 18 h.; type: functional; outline: as §2
[18] = as §4; type: physicochemical; details: aqueous medium; read-out: S
Outline: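 An excess of solid was shaken overnight in water for injection at isoelectric pH. The mixture was filtered, and the filtrate was diluted and quantified by HPLC with UV detection.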

Klebsiella pneumoniae [19] = test: In vitro minimum inhibitory concentration (MIC) […] A 9664 at 37 degrees Celsius for 18 h.; type: functional; outline: as §2
Klebsiella pneumoniae [20] = test: In vitro minimum inhibitory concentration (MIC) against Klebsiella pneumoniae A 9664 at 37 degrees C for 18 h; type: functional; outline: as §2
Mus musculus [21] = test: Dose to protect 50% of mice from lethal infection after intravenous administration; type: functional
Canis familiaris [22] = test: in vivo; details: dog, po, 25 mg/kg
in vivo = details: dog, urine, po, 25 mg/kg
Canis familiaris [23] = test: in vivo; details: dog, po, 25 mg/kg; remark: listed apart in the source
Mus musculus [24] = test: Dose to protect 50% of mice from lethal infection after peroral administration.; type: functional; details: po; outline: as §3
Staphylococcus aureus [25] = test: Efficacy on systematic infections against Staphylococcus aureus Smith A 9537 after oral administration in mice; type: functional; details: read-out: PD50; outline: as §3

| SMILES | MIC (Klebsiella pneumoniae [3]) [µg/mL] | MIC (Serratia marcescens) [µg/mL] | MIC (Enterococcus faecalis) [µg/mL] | MIC (Morganella morganii) [µg/mL] | MIC (Staphylococcus aureus [5]) [µg/mL] | MIC (Enterococcus faecium) [µg/mL] | MIC (Escherichia coli [7]) [µg/mL] | ED50 (Escherichia coli [8]) [mg/kg] | ED50 (Pseudomonas aeruginosa [9]) [mg/kg] | MIC (Enterobacter cloacae [10]) [µg/mL] | ED50 (Klebsiella pneumoniae [14]) [mg/kg] | MIC (Pseudomonas aeruginosa [15]) [µg/mL] | also measured |
| --- | --- | --- | --- | --- | --- | --- | --- | --- | --- | --- | --- | --- | --- |
| CC1CN(c2cc3c(cc2F)c(=O)c(C(=O)O)cn3C(C)(C)C)CC(C)N1 (stereo unspecified) | 0.5 (≈ 1.33 µM) | 2 (≈ 5.33 µM) | 2 (≈ 5.33 µM) | 1 (≈ 2.66 µM) | 0.25 (≈ 0.666 µM) | 8 (≈ 21.3 µM) | – | – | – | – | – | – | MIC (Enterobacter cloacae [1]): 0.13 µg/mL (≈ 0.346 µM); MIC (Escherichia coli [2]): 0.13 µg/mL (≈ 0.346 µM); MIC (Pseudomonas aeruginosa [4]): 4 µg/mL (≈ 10.7 µM) |
| CC1CN(c2nc3c(cc2F)c(=O)c(C(=O)O)cn3C(C)(C)C)CCN1 (stereo unspecified) | 2 (≈ 5.52 µM) | 4 (≈ 11 µM) | 0.5 (≈ 1.38 µM) | 4 (≈ 11 µM) | 0.13 (≈ 0.359 µM) | 2 (≈ 5.52 µM) | 0.5 (≈ 1.38 µM) | – | – | – | – | – | MIC (Enterobacter cloacae [6]): 1 µg/mL (≈ 2.76 µM); MIC (Pseudomonas aeruginosa [4]): 8 µg/mL (≈ 22.1 µM) |
| CC(C)(C)n1cc(C(=O)O)c(=O)c2cc(F)c(N3CCNCC3)nc21 | 0.13 (≈ 0.373 µM) | 0.25 (≈ 0.718 µM) | 0.5 (≈ 1.44 µM) | 0.25 (≈ 0.718 µM) | 0.06 (≈ 0.172 µM) | 8 (≈ 23 µM) | 0.015 (≈ 0.0431 µM) | 4.7 | 10.9 | 0.06 (≈ 0.172 µM) | 4.8 | – | AUC (Canis familiaris [11]): 50000 ng·h/mL; ED50 (Staphylococcus aureus [12]): 1.1 mg/kg; MIC (Pseudomonas aeruginosa [4]): 1 µg/mL (≈ 2.87 µM); solubility [13]: 820 µg/mL (≈ 2350 µM) |
| CC(C)(C)n1cc(C(=O)O)c(=O)c2cc(F)c(N3CCNC(CF)C3)nc21.CS(=O)(=O)O (stereo unspecified) | – | 1 | 4 | 1 | 0.13 | 16 | 0.13 | – | – | 0.06 | – | 4 | MIC (Klebsiella pneumoniae [16]): 0.13 µg/mL |
| CCNC1CCN(c2nc3c(cc2F)c(=O)c(C(=O)O)cn3C(C)(C)C)C1 (stereo unspecified) | 0.06 (≈ 0.159 µM) | 1 (≈ 2.66 µM) | 0.13 (≈ 0.345 µM) | 1 (≈ 2.66 µM) | 0.06 (≈ 0.159 µM) | 4 (≈ 10.6 µM) | 0.06 (≈ 0.159 µM) | – | – | – | – | 4 (≈ 10.6 µM) | MIC (Enterobacter cloacae [17]): 0.25 µg/mL (≈ 0.664 µM) |
| CC(C)(C)n1cc(C(=O)O)c(=O)c2cc(F)c(N3C[C@@H](N)[C@@H](F)C3)nc21.CS(=O)(=O)O | 0.06 | 0.5 | 0.5 | 0.5 | 0.015 | 4 | – | – | – | 0.25 | – | 2 | MIC (Escherichia coli [2]): 0.25 µg/mL |
| CS(=O)(=O)O.C[C@H]1CN(c2nc3c(cc2F)c(=O)c(C(=O)O)cn3C(C)(C)C)C[C@@H]1N | – | 0.13 | 0.06 | 0.13 | 0.008 | 0.5 | 0.015 | 2.4 | 6.3 | 0.015 | 6.3 | 0.25 | ED50 (Staphylococcus aureus [12]): 1.6 mg/kg; MIC (Klebsiella pneumoniae [16]): 0.06 µg/mL |
| CC(C)(C)n1cc(C(=O)O)c(=O)c2cc(F)c(N3C[C@H]4C[C@@H]3CN4)cc21.CS(=O)(=O)O | – | 0.25 | 2 | 2 | 0.5 | 4 | 0.5 | – | – | 0.25 | – | 0.5 | solubility [18]: 230 µg/mL; MIC (Klebsiella pneumoniae [19]): 0.13 µg/mL |
| CN1C2CCC1CN(c1cc3c(cc1F)c(=O)c(C(=O)O)cn3C(C)(C)C)C2.Cl | 0.13 | 0.5 | 2 | 1 | 0.13 | 8 | – | – | – | 0.13 | – | 4 | MIC (Escherichia coli [2]): 0.5 µg/mL |
| CC(C)(C)n1cc(C(=O)O)c(=O)c2cc(F)c(N3C[C@H]4C[C@@H]3CN4)nc21 | – | 0.06 (≈ 0.166 µM) | 0.13 (≈ 0.361 µM) | 0.25 (≈ 0.694 µM) | 0.06 (≈ 0.166 µM) | 1 (≈ 2.77 µM) | 0.06 (≈ 0.166 µM) | 1.8 | 4.7 | 0.06 (≈ 0.166 µM) | 4.9 | 0.25 (≈ 0.694 µM) | MIC (Klebsiella pneumoniae [20]): 0.06 µg/mL (≈ 0.166 µM); LD50 (Mus musculus [21]): 303 mg/kg; AUC (Canis familiaris [11]): 55000 ng·h/mL; ED50 (Staphylococcus aureus [12]): 1.6 mg/kg; solubility [13]: 80 µg/mL (≈ 222 µM); half-life (Canis familiaris [22]): 4.5 h; dose excreted (in vivo): 20%; Cmax (Canis familiaris [23]): 5600 ng/mL; LD50 (Mus musculus [24]): 5000 mg/kg |
| O=C(O)c1cn(C2CC2)c2cc(N3CCNCC3)c(F)cc2c1=O [CIPROFLOXACIN] | 0.03 (≈ 0.0905 µM) | 0.3 (≈ 0.905 µM) | 0.5 (≈ 1.51 µM) | 0.015 (≈ 0.0453 µM) | 0.13 (≈ 0.392 µM) | 4 (≈ 12.1 µM) | – | 1 | 2.6 | – | 1.5 | 0.13 (≈ 0.392 µM) | ED50 (Staphylococcus aureus [25]): 3.4 mg/kg |
| CCn1cc(C(=O)O)c(=O)c2cc(F)c(N3CCNCC3)cc21 [NORFLOXACIN] | 0.03 (≈ 0.0939 µM) | 0.13 (≈ 0.407 µM) | 4 (≈ 12.5 µM) | 0.015 (≈ 0.047 µM) | 0.25 (≈ 0.783 µM) | 8 (≈ 25.1 µM) | 0.13 (≈ 0.407 µM) | 13 | 12.6 | 0.06 (≈ 0.188 µM) | 8 | 0.5 (≈ 1.57 µM) | ED50 (Staphylococcus aureus [25]): 1.9 mg/kg |
